Assay results: ChEMBL document CHEMBL1221214, “Cytosporone B is an agonist for nuclear orphan receptor Nur77” (Nat Chem Biol, 2008)
Converted amounts (≈) assume the structure as drawn. The source made the active and inactive calls. The rule behind the calls is not given here.

Assays:
BGC-823 [1] = experiment: Antitumor activity against human BGC823 cells expressing Nur77-WT xenografted in athymic nude mouse BALB/c assessed as tumor weight 13 mg/kg, ip twice a week after 4 weeks; format: functional, organism-based; design: dose 13 mg/kg
Outline: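 BALB/c athymic nude mice (~16 g, 4 weeks old, 28 °C, sterile housing) inoculated subcutaneously with 0.05 ml BGC-823 cell suspension (wild-type, si-Nur77 or si-Ctrl sublines; 2.5×10^10 l-1), n = 6; after 1 week, Csn-B 13 mg kg-1 ip twice weekly or DMSO; tumors weighed at 4 weeks; means ± s.d., two-tailed t-test.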

[2] = molecular target: T1, Nuclear receptor subfamily 4immunitygroup A member 1 (Homo sapiens, UniProt P22736); experiment: Agonist activity at nuclear orphan receptor Nur77 expressed in human BGC823 cells co-transfected with fused GAL4-Nur77 assessed as transactivation after 12 hrs by luciferase reporter gene assay; format: functional, cell-based, BGC-823
T1 sequence (P22736 whole entry, the tested form may be a part): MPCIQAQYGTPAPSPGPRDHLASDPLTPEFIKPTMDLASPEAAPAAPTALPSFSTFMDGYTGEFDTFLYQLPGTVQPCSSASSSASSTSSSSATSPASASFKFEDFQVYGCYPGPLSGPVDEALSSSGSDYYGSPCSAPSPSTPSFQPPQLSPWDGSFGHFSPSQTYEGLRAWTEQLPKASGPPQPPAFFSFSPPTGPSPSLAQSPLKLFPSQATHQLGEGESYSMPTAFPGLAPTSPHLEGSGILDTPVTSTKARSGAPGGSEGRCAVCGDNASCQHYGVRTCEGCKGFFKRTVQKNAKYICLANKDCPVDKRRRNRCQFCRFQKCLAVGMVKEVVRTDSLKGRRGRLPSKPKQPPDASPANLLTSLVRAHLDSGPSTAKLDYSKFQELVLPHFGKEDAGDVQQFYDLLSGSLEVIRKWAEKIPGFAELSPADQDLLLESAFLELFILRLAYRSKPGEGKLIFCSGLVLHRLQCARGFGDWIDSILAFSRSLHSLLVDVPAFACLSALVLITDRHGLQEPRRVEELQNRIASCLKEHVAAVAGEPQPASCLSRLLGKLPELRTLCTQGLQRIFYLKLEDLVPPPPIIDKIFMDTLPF

BGC-823 [3] = experiment: Induction of Nur77 mediated apoptosis in human BGC823 cells at 5 ug/ml after 48 hrs by flow cytometry assay
[4] = molecular target: Nuclear receptor subfamily 4 group A member 1 (Mus musculus) (UniProt P12813); experiment: Agonist activity at Nur77 in wild-type mouse C57BL/6 assessed as pyruvate kinase mRNA at 50 mg/kg, ip within 30 mins by real-time PCR analysis; format: functional, organism-based; design: dose 50 mg/kg
Sequence of Nuclear receptor subfamily 4 group A member 1 (Mus musculus) (P12813 whole entry, the tested form may be a part): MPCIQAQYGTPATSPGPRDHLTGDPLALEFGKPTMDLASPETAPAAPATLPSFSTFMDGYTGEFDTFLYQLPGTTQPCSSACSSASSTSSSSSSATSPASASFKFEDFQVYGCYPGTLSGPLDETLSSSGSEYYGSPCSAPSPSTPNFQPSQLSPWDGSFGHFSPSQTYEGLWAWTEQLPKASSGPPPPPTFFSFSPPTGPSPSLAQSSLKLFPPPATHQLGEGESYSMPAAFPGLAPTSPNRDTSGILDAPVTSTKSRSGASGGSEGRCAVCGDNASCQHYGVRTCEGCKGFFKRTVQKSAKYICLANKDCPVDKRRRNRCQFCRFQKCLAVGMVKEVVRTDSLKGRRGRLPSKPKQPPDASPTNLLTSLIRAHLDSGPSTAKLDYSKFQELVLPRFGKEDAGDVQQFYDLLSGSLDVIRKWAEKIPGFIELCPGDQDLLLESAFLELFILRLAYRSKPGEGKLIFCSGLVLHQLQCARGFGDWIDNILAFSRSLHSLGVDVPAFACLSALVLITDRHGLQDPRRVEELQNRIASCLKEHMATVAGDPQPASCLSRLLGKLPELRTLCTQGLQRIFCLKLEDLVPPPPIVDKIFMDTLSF

[5] = molecular target: Nuclear receptor subfamily 4 group A member 1 (Mus musculus) (UniProt P12813); experiment: Agonist activity at Nur77 in Nr4a1 deficient mouse C57BL/6 assessed as fructose-1,6-bisphosphatase mRNA at 50 mg/kg, ip by real-time PCR analysis; format: functional, organism-based; design: dose 50 mg/kg
[6] = molecular target: Nuclear receptor subfamily 4 group A member 1 (Mus musculus) (UniProt P12813); experiment: Agonist activity at Nur77 in Nr4a1 deficient mouse transfected withGAL4-Y453A assessed as transcriptional activation of luciferase reporter gene; format: functional
Outline: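 Nr4a1-/- mice (n = 5/group) given tail-vein GAL4-Nur77 or GAL4-Y453A with GAL4-luciferase reporter and β-galactosidase in in vivo transfection reagent; 5 h later DMSO or Csn-B 50 mg kg-1 ip; liver luciferase measured at 24 h.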

[7] = molecular target: T1, Nuclear receptor subfamily 4immunitygroup A member 1; experiment: Binding affinity to Nur77 receptor expressed in human BGC823 cells; format: cell-based, BGC-823
[8] = molecular target: T1, Nuclear receptor subfamily 4immunitygroup A member 1; experiment: Binding affinity to nuclear orphan receptor Nur77 by sedimentation equilibrium assay
[9] = molecular target: Nuclear receptor subfamily 4 group A member 1 (Mus musculus) (UniProt P12813); experiment: Agonist activity at Nur77 in wild-type mouse C57BL/6 assessed as pyruvate kinase mRNA at 50 mg/kg, ip after 300 mins by real-time PCR analysis; format: functional, organism-based; design: dose 50 mg/kg
BGC-823 [10] = experiment: Induction of Nur77 mediated apoptosis in human BGC823 cells assessed as cytochrome C release from mitochondria at 5 uM after 24 hrs by Western blotting analysis; format: functional, cell-based
[11] = molecular target: T1, Nuclear receptor subfamily 4immunitygroup A member 1; experiment: Agonist activity at nuclear orphan receptor Nur77 expressed in human BGC823 cells co-transfected with pLuc-3500 containing Nr4a1 promoter assessed as transcriptional activity; format: functional, cell-based; settings: BGC-823
BGC-823 [12] = experiment: Antitumor activity against human BGC823 cells expressing Nur77-WT xenografted in athymic nude mouse BALB/c assessed as increase in apoptotic cells by TUNEL assay
[13] = molecular target: T1, Nuclear receptor subfamily 4immunitygroup A member 1; experiment: Agonist activity at nuclear orphan receptor Nur77 expressed in human BGC823 cells co-transfected with fused GAL4-DBD assessed as transactivation after 12 hrs by luciferase reporter gene assay; format: functional, cell-based; settings: BGC-823
[14] = molecular target: Nuclear receptor subfamily 4 group A member 1 (Mus musculus) (UniProt P12813); experiment: Agonist activity at Nur77 in wild-type mouse C57BL/6 assessed as phosphofructokinase mRNA at 50 mg/kg, ip after 300 mins by real-time PCR analysis; format: functional, organism-based; design: dose 50 mg/kg
[15] = molecular target: Nuclear receptor subfamily 4 group A member 1 (Mus musculus) (UniProt P12813); experiment: Agonist activity at Nur77 in Nr4a1-/- mouse transfected withGAL4-Y453A assessed as transcriptional activation of luciferase reporter gene
[16] = molecular target: T1, Nuclear receptor subfamily 4immunitygroup A member 1; experiment: Binding affinity to nuclear orphan receptor Nur77-ligand binding domain at 5 Um by fluorescence quenching analysis
[17] = test system: Mycobacterium tuberculosis; experiment: Antimicrobial activity against Mycobacterium tuberculosis; format: functional, organism-based
[18] = molecular target: T1, Nuclear receptor subfamily 4immunitygroup A member 1; experiment: Binding affinity to NuR77-LBD receptor expressed in human BGC823 cells; format: cell-based, BGC-823
[19] = molecular target: T1, Nuclear receptor subfamily 4immunitygroup A member 1; experiment: Agonist activity at Nur77 expressed in human BGC823 cells assessed as Nr4a1mRNA expression by real-time PCR; format: functional, cell-based; settings: BGC-823
BGC-823 [20] = experiment: Induction of mitochondrial translocation of Nur77 from nucleus in human BGC823 cells transfected with GFP-Nur77 at 5 ug/ml after 12 hrs using immunostained with anti-Hsp60 by confocal microscopy; format: functional, cell-based
Outline: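 BGC-823 cells transfected with GFP-Nur77, treated at 5 μg ml-1 for 12 h, immunostained with anti-Hsp60 and Texas Red secondary antibody, and imaged by confocal microscopy for mitochondrial localization.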

[21] = molecular target: T1, Nuclear receptor subfamily 4immunitygroup A member 1; experiment: Induction of Nur77-SRC3 interaction in HEK293T cells by GST-pull-down assay; format: cell-based; settings: HEK-293T
Outline: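 293T cells transfected with Flag-SRC-1, -2 or -3 and treated at 10⁻⁶ M for 3 h. Lysates were incubated with GST-Nur77 or GST alone, and bound SRC was detected by pull-down against input levels.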

Saccharomyces cerevisiae = experiment: Antimicrobial activity against Saccharomyces cerevisiae; format: functional, organism-based
L02 = experiment: Antiproliferative activity against human HL7702 cells assessed as number of viable cells after 72 hrs by MTT assay; format: functional, cell-based
[22] = molecular target: T1, Nuclear receptor subfamily 4immunitygroup A member 1; experiment: Agonist activity at nuclear orphan receptor Nur77 expressed in human BGC823 cells co-transfected with pLuc-2900 containing Nr4a1 promoter assessed as transcriptional activity; format: functional, cell-based; settings: BGC-823
[23] = molecular target: T1, Nuclear receptor subfamily 4immunitygroup A member 1; experiment: Binding affinity to nuclear orphan receptor Nur77-DNA binding domain at 5 uM by fluorescence quenching analysis
[24] = molecular target: Nuclear receptor subfamily 4 group A member 1 (Mus musculus) (UniProt P12813); experiment: Agonist activity at Nur77 in insulin treated mouse C57BL/6 assessed as fructose-1,6-bisphosphatase mRNA after 60 mins by real-time PCR relative to control; format: functional
Staphylococcus aureus = experiment: Antimicrobial activity against Staphylococcus aureus; format: functional, organism-based
[25] = molecular target: Nuclear receptor subfamily 4 group A member 1 (Mus musculus) (UniProt P12813); experiment: Agonist activity at Nur77 in wild-type mouse C57BL/6 assessed as glucose-6-phosphatase mRNA at 50 mg/kg, ip within 30 mins by real-time PCR analysis relative to control; format: functional, organism-based; design: dose 50 mg/kg
[26] = molecular target: T1, Nuclear receptor subfamily 4immunitygroup A member 1; experiment: Agonist activity at nuclear orphan receptor Nur77 in human BGC823 cells bearing beta-galactosidase expression vector assessed as transcriptional activation of NurRE reporter gene after 12 hrs by luciferase assay; format: functional, cell-based; settings: BGC-823
[27] = molecular target: T1, Nuclear receptor subfamily 4immunitygroup A member 1; experiment: Binding affinity to GST-tagged nuclear orphan receptor Nur77 at 25 degC by fluorescence quenching analysis
Outline: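 GST-Nur77 intrinsic fluorescence (emission maximum 336 nm) monitored while increasing Csn-B amounts were added; inner-filter contribution estimated with GST alone and subtracted to give corrected quenching curves.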

BGC-823 [28] = experiment: Induction of Nur77 mediated apoptosis in human BGC823 cells transfected with si-Nur77 at 5 uM after 48 hrs by flow cytometry assay; format: functional; settings: in the assay text read “5 ug/ml” for “5 uM”
Outline: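 BGC-823 gastric cancer cells, transfected or not with Nur77 siRNA or scrambled control siRNA, then exposed to 5 μg ml-1 for 48 h. Apoptotic cells were counted by flow cytometry.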

[29] = molecular target: T1, Nuclear receptor subfamily 4immunitygroup A member 1; experiment: Agonist activity at nuclear orphan receptor Nur77 in human BGC823 cells bearing beta-galactosidase expression vector assessed as transcriptional activation of estrogen receptor reporter gene after 12 hrs by luciferase assay; format: functional, cell-based; settings: BGC-823

SMILES: CCCCCCCC(=O)c1c(O)cc(O)cc1CC(=O)OCC [CYTOSPORONE B]
- Activity (BGC-823 [1]): Active
- EC50 [2]: 0.278 nM
- Activity (BGC-823 [3]): 63.5%
- Activity [4]: inactive
- Activity [5]: inactive
- Activity [6]: inactive
- Kd [7]: 740 nM
- Activity [8]: Active
- Activity [9]: inactive
- Activity (BGC-823 [10]): Active
- Activity [11]: Active
- Activity (BGC-823 [12]): Active
- Activity [13]: inactive
- Activity [14]: inactive
- Activity [15]: Active
- Activity [16]: Active
- IC50 [17]: 250 µg/mL (≈ 775 µM)
- Kd [18]: 1510 nM
- Activity [19]: Active
- Activity (BGC-823 [20]): Active
- Activity [21]: inactive
- IC50 (Saccharomyces cerevisiae): 1.56 µg/mL (≈ 4.84 µM)
- inhibition (L02): Active
- Activity [22]: Active
- Activity [23]: inactive
- fold change (FC) [24]: 3.05
- IC50 (Staphylococcus aureus): 12.5 µg/mL (≈ 38.8 µM)
- Activity [25]: Active
- Activity [26]: Active
- Activity [27]: Active
- Activity (BGC-823 [28]): 20.1%
- Activity [29]: inactive
